How the values were obtained:
[1] = Stability in human liver S9 fraction assessed as parent compound remaining at 1 uM measured after 1 hr by LC-MS/MS analysis; assay type: ADME, subcellular; settings: read-out: Stability
How it was run: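 Human liver microsomes (0.2 mg/mL protein) or S9 fraction (0.5 mg/mL) were incubated with prodrug at 1 µM final, 37 °C, 1 h with shaking. Reactions were quenched in triplicate with three volumes acetonitrile containing losartan. Parent remaining was taken from analyte/internal-standard peak-area ratio by UHPLC-MS/MS.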

[2] = Stability in swine jejunum assessed as parent compound remaining at 20 uM measured after 1 hr by LC-MS/MS analysis; assay type: ADME, tissue-based, Sus scrofa; settings: pig
How it was run: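 Washed swine jejunum was diluted 10-fold in 0.1 M potassium phosphate buffer and probe-sonicated. Prodrug was spiked at 20 µM final and incubated 1 h at 37 °C with orbital shaking. Triplicate quench in acetonitrile with losartan internal standard. Percent parent remaining by LC-MS/MS peak-area ratio.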

[3] = Prodrug conversion in human plasma suspended with human DU4475 cells assessed as 6-diazo-5-oxo-L-norleucine formation at 20 uM measured after 1 hr by LC-MS/MS analysis; assay type: ADME, cell-free
How it was run: (§1)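 Cells were grown in RPMI 1640 with 10% FBS, washed in DPBS and resuspended in human plasma at 10 million cells/mL. After 5 min preincubation at 37 °C, compound was added at 20 µM final for 1 h. The mix was centrifuged at 10 000g and the washed pellet and plasma were quantified separately. DON was read by LC-MS/MS after dabsyl chloride derivatisation, intact prodrug directly. Standard curves were made in naive cells or plasma.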

[4] = Prodrug conversion in human P493B cells suspended in human plasma assessed as 6-diazo-5-oxo-L-norleucine formation at 20 uM measured after 1 hr by LC-MS/MS analysis; assay type: ADME, cell-based; how it was run: as §1
[5] = Stability in human plasma suspended with human P493B cells at 20 uM measured after 1 hr by LC-MS/MS analysis; assay type: ADME, cell-free; how it was run: as §1
[6] = Drug level in human P493B cells suspended in human plasma assessed as tumor cell to plasma ratio by measuring 6-diazo-5-oxo-L-norleucine formation at 20 uM measured after 1 hr by LC-MS/MS analysis; assay type: ADME, cell-based; how it was run: as §1
[7] = Prodrug conversion in human P493B cells suspended in human plasma assessed as deacetylation by measuring (6a) (S)-2-{(S)-2-[(Adamantane-1-carbonyl)-amino]-6-amino-hexanoylamino}-6-diazo-5-oxo-hexanoic acid isopropyl ester formation measured after 1 hr by HRMS analysis; assay type: ADME, cell-based
How it was run: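 Metabolite identification: compound was incubated 1 h with 10 million P493B cells suspended in 1 mL human plasma. Cell pellets were collected and metabolites identified by HRMS.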

[8] = organism: Homo sapiens; assay: Stability of the compound assessed as recombinant human cathepsin L/cathepsin B-mediated compound hydrolysis by measuring parent compound remaining at 1 uM measured after 3 hrs by UHPLC-MS analysis
How it was run: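 Compound at 1 µM was incubated at 37 °C with shaking in 50 mM MES pH 6 with 5 mM DTT. Recombinant human enzyme final levels: HDAC2 10 µg/mL, cathepsin B 1 µg/mL, cathepsin L 0.1 µg/mL, alone or cathepsins B+L combined. Aliquots were quenched in methanol with losartan at 0.25, 0.5, 1 and 3 h. Parent remaining by Q-TOF LC-MS.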

[9] = Ratio of 6-diazo-5-oxo-L-norleucine EC50 to test compound EC50 for human P493B cells; assay type: functional
[10] = Stability of the compound in CES1-deficient C57BL/6 mouse plasma measured after 60 mins by UHPLC-MS analysis; assay type: ADME, cell-free; settings: 1 h
[11] = Cmax in CES1-deficient C57BL/6 mouse plasma implanted with mouse EL4 cells at 3.2 mg/kg, sc administered as single dose by LC-MS/MS analysis; assay type: ADME, organism-based; set-up: dose 3.2 mg/kg, route subcutaneous
How it was run: (§2)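 Male and female C57BL/6 CES1-/- mice, 6–8 weeks old, carried flank EL4 tumours from SC injection of 1 × 10^6 cells in PBS. Dosing began at about 400 mm3 mean tumour volume. Each mouse got one SC dose of 3.2 mg/kg (1 mg/kg DON equivalent) in ethanol/Tween 80/saline 5:10:85. Plasma, jejunum and tumour were taken at set times, n = 3 per time point. Prodrug and dabsyl-derivatised DON were measured by LC-MS/MS. Noncompartmental analysis: Cmax and Tmax observed, AUClast by log-linear trapezoidal rule.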

[12] = Cmax in CES1-deficient C57BL/6 mouse tumor implanted with mouse EL4 cells at 3.2 mg/kg, sc administered as single dose by LC-MS/MS analysis; assay type: ADME, organism-based, Neoplasm; set-up: dose 3.2 mg/kg, route subcutaneous; settings: in vivo; how it was run: as §2
[13] = Tmax in CES1-deficient C57BL/6 mouse jejunum implanted with mouse EL4 cells at 3.2 mg/kg, sc administered as single dose by LC-MS/MS analysis; assay type: ADME, organism-based; settings: in vivo, BLD = below limit of detection; how it was run: as §2
[14] = AUC (0 to t) in CES1-deficient C57BL/6 mouse plasma implanted with mouse EL4 cells at 3.2 mg/kg, sc administered as single dose by LC-MS/MS analysis; assay type: ADME, organism-based; how it was run: as §2
[15] = AUC (0 to t) in CES1-deficient C57BL/6 mouse tumor implanted with mouse EL4 cells at 3.2 mg/kg, sc administered as single dose by LC-MS/MS analysis; assay type: ADME, organism-based, Neoplasm; settings: in vivo; how it was run: as §2
[16] = Cmax in CES1-deficient C57BL/6 mouse tumor implanted with mouse EL4 cells assessed as 6-diazo-5-oxo-L-norleucine level at 3.2 mg/kg, sc administered as single dose by LC-MS/MS analysis; assay type: ADME, organism-based, Neoplasm; set-up: dose 3.2 mg/kg, route subcutaneous; settings: in vivo; how it was run: as §2
[17] = Tmax in CES1-deficient C57BL/6 mouse tumor implanted with mouse EL4 cells assessed as 6-diazo-5-oxo-L-norleucine level at 3.2 mg/kg, sc administered as single dose by LC-MS/MS analysis; assay type: ADME, organism-based, Neoplasm; settings: in vivo; how it was run: as §2
[18] = AUC (0 to t) in CES1-deficient C57BL/6 mouse tumor implanted with mouse EL4 cells assessed as 6-diazo-5-oxo-L-norleucine level at 3.2 mg/kg, sc administered as single dose by LC-MS/MS analysis; assay type: ADME, organism-based, Neoplasm; settings: in vivo; how it was run: as §2
[19] = Ratio of AUC (0 to t) in tumor to plasma of CES1-deficient C57BL/6 mouse implanted with mouse EL4 cells assessed as 6-diazo-5-oxo-L-norleucine level at 3.2 mg/kg, sc administered as single dose by LC-MS/MS analysis; assay type: ADME, organism-based; settings: tumour
How it was run: (§3)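 Tissue-to-tissue ratios of DON AUClast came from noncompartmental analysis. EL4-bearing CES1-/- C57BL/6 mice received one SC dose of 3.2 mg/kg (1 mg/kg DON equivalent) in ethanol/Tween 80/saline 5:10:85. Tumour, jejunum and plasma were sampled over time, n = 3 mice per time point. DON was read by LC-MS/MS after dabsyl chloride derivatisation.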

[20] = Ratio of AUC (0 to t) in tumor to jejunum of CES1-deficient C57BL/6 mouse implanted with mouse EL4 cells assessed as 6-diazo-5-oxo-L-norleucine level at 3.2 mg/kg, sc administered as single dose by LC-MS/MS analysis; assay type: ADME, organism-based; settings: in vivo; how it was run: as §3
[21] = Stability in mouse plasma assessed as parent compound remaining at 20 uM measured after 1 hr by LC-MS/MS analysis
[22] = AUC in CES1-deficient C57BL/6 mouse jejunum implanted with mouse EL4 cells assessed as 6-diazo-5-oxo-L-norleucine level at 3.2 mg/kg, sc administered as single dose by LC-MS/MS analysis; settings: in vivo

With CC(=O)NCCCC[C@H](NC(=O)C12CC3CC(CC(C3)C1)C2)C(=O)N[C@@H](CCC(=O)C=[N+]=[N-])C(=O)OC(C)C as the compound, how does the remaining at 1 h, 1 µM [1] read?
Its remaining at 1 h, 1 µM is 100%.

What about the Stability [2] of the same compound?
Its Stability is > 50%.

And the Drug metabolism [3]?
Its Drug metabolism is 0.25 to 0.5 µM.

What about the Drug metabolism [4] of the same compound?
Its Drug metabolism is 8.81 µM.

And the Stability [5]?
Its Stability is “Stable”.

And the Ratio [6]?
The Ratio was 22.

And the Drug metabolism [7]?
Its Drug metabolism is “Metabolite_Detected”.

And the Stability [8]?
The Stability was 9%.

And the “Ratio EC50” value [9]?
Its value is 2.

What about the Stability [10] of the same compound?
Its Stability is “Stable”.

What about the Cmax [11] of the same compound?
The Cmax was 820 nM.

And the Cmax [12]?
Its Cmax is 0.05 nmol/g.

What about the Tmax [13] of the same compound?
The Tmax was “Bld”.

And the AUC(0-t) [14]?
Its AUC(0-t) is 0.4 µM·h.

What about the AUCt [15] of the same compound?
Its AUCt is 0.03 nmol·h/g.

And the Cmax [16]?
Its Cmax is 1.55 nmol/g.

What about the Tmax [17] of the same compound?
Its Tmax is 1 h.

And the AUCt [18]?
Its AUCt is 5.07 nmol·h/g.

What about the “Ratio AUC” value [19] of the same compound?
Its value is 5.

And the “Ratio AUC” value [20]?
Its value is 11.

And the Stability [21]?
The Stability was 0%.

And the AUC [22]?
The AUC was 0.45 nmol·h/g.

Reference: ChEMBL document CHEMBL4340525, “Tumor-Targeted Delivery of 6-Diazo-5-oxo-l-norleucine (DON) Using Substituted Acetylated Lysine Prodrugs” (J Med Chem, 2019)
